# Measured values reported in ChEMBL document CHEMBL4725264, “Synthesis and biological evaluation of a novel photo-activated histone deacetylase inhibitor” (Bioorg Med Chem Lett, 2020).
# The source made the active and inactive calls. The rule behind the calls is not given here.
# How the values were obtained:
# [1] = Drug metabolism assessed as photolysis by measuring parent compound at 4.26 mM using MeCN and Water (1:3) as solvent system measured upon irradiation with 8-Watt UV365nm light after 75 mins by HPLC analysis; type: physicochemical; details: MeCN and water (1:3) solvent system, read-out: Drug metabolism
# Procedure, shortened: (§1)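 Caged compound prepared as 4.26 mM solution in MeCN/water (1:3). Irradiated with 8-Watt 365 nm UV lamp. Aliquots taken at 30, 45, 60, 75 and 90 min and analysed by HPLC for remaining caged parent and released hydroxamic acid (identified by m/z). Carboxamide side product tracked by its separate peak.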
# [2] = Drug metabolism assessed as photolysis by measuring parent compound at 85 uM using DMSO, EtOH and water (4:4:92) as solvent system measured upon irradiation with 100mW UV365nm light after 2 mins by HPLC analysis; type: physicochemical
# [3] = Drug metabolism assessed as photolysis by measuring parent compound at 85 uM using DMSO, EtOH and water (4:4:92) as solvent system measured upon irradiation with 100mW UV365nm light after 4 mins by HPLC analysis; type: physicochemical; details: EtOH and water (4:4:92) solvent system, read-out: Drug metabolism
# [4] = test system: HUVEC; experiment: Cytotoxicity against HUVEC at 1.0 mmol/L after 24 hrs by trypan blue staining based assay; type: cell-based; details: human, 1000 µM
# Procedure, shortened: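 HUVECs (pooled donor) grown in Medium-199 with 20% FCS, endothelial cell growth factor and heparin, 37 °C, 5% CO2. Agents dissolved in 100% DMSO and added at final 1.0 mmol/L for 24 h. Viability scored by 0.4% trypan blue exclusion right after culture, relative to viable count at start. Untreated cells as control. At least 3 repeats, averaged.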
# [5] = Drug metabolism assessed as photolysis by measuring parent compound at 4.26 mM using MeCN and Water (1:3) as solvent system measured upon irradiation with 8-Watt UV365nm light after 45 mins by HPLC analysis; type: physicochemical; details: MeCN and water (1:3) solvent system, read-out: Drug metabolism; procedure, shortened: as §1
# [6] = biological target: T1, Histone deacetylase (Homo sapiens) (UniProt Q13547+O15379+Q9UBN7+Q92769+Q9UQL6+Q8WUI4+Q9BY41+Q96DB2+P56524+Q9UKV0+Q969S8); experiment: Inhibition of HDAC in human HL-60 cells assessed as increase in H3 histone acetylation at 10 uM after 24 hrs by Western blot anlaysis; type: cell-based
# Procedure, shortened: (§2)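 Caged compound coated on angioplasty balloon at 3.0ug/mm2. Balloon either exposed to 365 nm UV (65mW, 4 min) or left unexposed, then compound eluted. HL60 cells (RPMI-1640, 10% heat-inactivated FCS, 37 °C, 5% CO2) treated with eluate at 10.0 µM for 24 h, then PBS-washed. Histones acid-extracted (H2SO4, acetone precipitation), quantified by Bradford. 25 µg per lane run on 15% SDS-PAGE and transferred to PVDF. Blocked in 5% milk, probed overnight at 4 °C with anti-acetyl histone H3, detected with HRP anti-rabbit IgG (1:1000). Untreated cells as control.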
# [7] = Drug metabolism assessed as photolysis by measuring parent compound at 4.26 mM using MeCN and Water (1:3) as solvent system measured upon irradiation with 8-Watt UV365nm light after 60 mins by HPLC analysis; type: physicochemical; details: MeCN and water (1:3) solvent system, read-out: Drug metabolism; procedure, shortened: as §1
# [8] = Drug metabolism assessed as photolysis by measuring parent compound at 4.26 mM using MeCN and Water (1:3) as solvent system measured upon irradiation with 8-Watt UV365nm light after 90 mins by HPLC analysis; type: physicochemical; details: MeCN and water (1:3) solvent system, read-out: Drug metabolism; procedure, shortened: as §1
# [9] = Drug metabolism assessed as photolysis by measuring parent compound at 4.26 mM using MeCN and Water (1:3) as solvent system measured upon irradiation with 8-Watt UV365nm light after 30 mins by HPLC analysis; type: physicochemical; details: MeCN and water (1:3) solvent system, read-out: Drug metabolism; procedure, shortened: as §1
# [10] = Drug metabolism assessed as photolysis by measuring parent compound at 85 uM using DMSO, EtOH and water (4:4:92) as solvent system measured upon irradiation with 100mW UV365nm light after 6 mins by HPLC analysis; type: physicochemical; details: EtOH and water (4:4:92) solvent system, read-out: Drug metabolism
# [11] = biological target: T1, Histone deacetylase (Homo sapiens); experiment: Inhibition of HDAC in human HL-60 cells assessed as increase in H3 histone acetylation at 10 uM under UV irradiation after 24 hrs by Western blot anlaysis; type: cell-based; procedure, shortened: as §2
compound,measurement,setting,value
COc1cc(C(C)ONC(=O)c2ccc(-c3cccc(NS(C)(=O)=O)c3)cc2)c([N+](=O)[O-])cc1OCCCC(=O)O (centres undefined),"remaining at 1.25 h, 4260 µM",[1],2.4%
same,Drug metabolism,[2],28.9%
same,"remaining at 4 min, 85 µM",[3],11.1%
same,Activity,[4],Non-Toxic
same,"remaining at 0.75 h, 4260 µM",[5],18%
same,inhibition,[6],inactive
same,"remaining at 1 h, 4260 µM",[7],8.4%
same,"remaining at 1.5 h, 4260 µM",[8],0.7%
same,"remaining at 0.5 h, 4260 µM",[9],53.3%
same,"remaining at 0.1 h, 85 µM",[10],8.2%
same,inhibition,[11],Active
CC(=O)O[C@H]1C(=O)[C@@]2(C)[C@H]([C@H](OC(=O)c3ccccc3)[C@]3(O)C[C@H](OC(=O)[C@H](O)[C@@H](NC(=O)c4ccccc4)c4ccccc4)C(C)=C1C3(C)C)[C@]1(OC(C)=O)CO[C@@H]1C[C@@H]2O [PACLITAXEL],Activity,[4],Toxic
CS(=O)(=O)Nc1cccc(-c2ccc(C(=O)NO)cc2)c1,Activity,[4],Toxic
same,inhibition,[6],Active
